Data taken from ChEMBL document CHEMBL1121884, “Piperazinylquinoxalines with central serotoninmimetic activity” (1981).
Activity calls are given as the source filed them. No cut-off for these calls is given here.

Experiments:
[1] = target: T1, Serotonin (5-HT) receptor (Rattus norvegicus) (UniProt P35563+P35365+P32305+P31388+Q9JJ16+P28564+P30994+Q62758+P08909+P14842+P30940+P35364+P19327+P28565); experiment: (§1) Ability to elicit head twitches in rats (a serotonin mimetic response); assay type: functional; design: concentration or dose not given beside the values
Method in brief: (§2)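 Female Sprague-Dawley rats (150-250 g), compound given ip in 1% methylcellulose vehicle, dose as base weight; quantal scoring of rats showing at least one head twitch during a 2-min observation beginning 30 min after dosing; usually six rats per dose level; vehicle controls run.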

[2] = target: T1, Serotonin (5-HT) receptor (Rattus norvegicus); experiment: as §1; assay type: functional; design: concentration or dose not given beside the values; method in brief: as §2; remark: listed apart in the source
Rattus norvegicus [3] = experiment: Ability to elicit head twitches in rats a response characteristic of a serotonin mimetic action in the central nervous system after 40 mg/kg of ip administration; Animals succumbed; assay type: functional, organism-based; design: dose 40 mg/kg; method in brief: as §2
Rattus norvegicus [4] = experiment: Serotonin neuronal reuptake blocking activity was determined by the antagonism of the head twitch response induced in rats with p-chloromethamphetamine (PCMA) after 40 mg/kg of ip administration; Animals succumbed; assay type: functional, organism-based; design: dose 40 mg/kg
Method in brief: (§3)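 Female Sprague-Dawley rats (150-250 g) dosed ip with compound (1% methylcellulose vehicle, dose as base weight), then p-chloromethamphetamine 6.0 mg/kg ip 1 h later; head twitches observed 30 min after PCMA; scored as rats not twitching; usually six rats per dose; ED50 = dose antagonizing PCMA head twitch in 50% of animals, with 95% confidence limits.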

[5] = target: Sodium-dependent serotonin transporter (Rattus norvegicus) (UniProt P31652); experiment: (§4) Serotonin neuronal reuptake blocking activity was determined by the antagonism of the head twitch response induced by treatment of rats; assay type: functional; design: concentration or dose not given beside the values; method in brief: as §3
[6] = target: Sodium-dependent serotonin transporter (Rattus norvegicus) (UniProt P31652); experiment: as §4; assay type: functional; design: concentration or dose not given beside the values; method in brief: as §3; remark: listed apart in the source
[7] = target: T1, Serotonin (5-HT) receptor (Rattus norvegicus); experiment: as §1; assay type: functional; design: concentration or dose not given beside the values; method in brief: as §2; remark: listed apart in the source
[8] = target: Sodium-dependent serotonin transporter (Rattus norvegicus) (UniProt P31652); experiment: Serotonin neuronal reuptake blocking activity was determined by the antagonism of the head twitch response induced in rats; assay type: functional; design: concentration or dose not given beside the values; method in brief: as §3
Rattus norvegicus [9] = experiment: Ability to elicit head twitches in rats a response characteristic of a serotonin mimetic action in the central nervous system was measured after 2 mg/kg of ip administration; assay type: functional; details: route intraperitoneal; method in brief: as §2
Rattus norvegicus [10] = experiment: Ability to elicit head twitches in rats a response characteristic of a serotonin mimetic action in the central nervous system was measured after 0.67 mg/kg of ip administration; assay type: functional; details: route intraperitoneal; method in brief: as §2
Rattus norvegicus [11] = experiment: Ability to elicit head twitches in rats a response characteristic of a serotonin mimetic action in the central nervous system after 6 mg/kg of ip administration; assay type: functional; details: route intraperitoneal; method in brief: as §2

Sodium-dependent serotonin transporter (Rattus norvegicus), sequence (P31652 whole entry): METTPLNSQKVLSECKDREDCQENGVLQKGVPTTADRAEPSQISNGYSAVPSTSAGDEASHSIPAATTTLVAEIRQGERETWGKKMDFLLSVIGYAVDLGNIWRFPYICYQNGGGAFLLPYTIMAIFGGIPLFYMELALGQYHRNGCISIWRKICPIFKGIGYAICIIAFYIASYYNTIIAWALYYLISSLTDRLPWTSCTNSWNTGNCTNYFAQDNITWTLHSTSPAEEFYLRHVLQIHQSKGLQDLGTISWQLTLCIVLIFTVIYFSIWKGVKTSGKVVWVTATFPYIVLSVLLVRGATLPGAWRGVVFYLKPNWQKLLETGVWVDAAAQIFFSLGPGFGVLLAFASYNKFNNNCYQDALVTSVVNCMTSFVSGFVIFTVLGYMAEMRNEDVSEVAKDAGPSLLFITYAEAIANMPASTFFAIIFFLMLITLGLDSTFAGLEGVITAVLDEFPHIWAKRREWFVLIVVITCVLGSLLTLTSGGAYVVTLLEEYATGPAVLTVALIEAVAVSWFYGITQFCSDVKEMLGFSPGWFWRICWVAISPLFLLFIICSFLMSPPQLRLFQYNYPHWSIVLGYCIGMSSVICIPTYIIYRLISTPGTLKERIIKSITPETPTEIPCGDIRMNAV

| SMILES | Activity [1] | Activity [2] | Activity (Rattus norvegicus [3]) | PCMA antagonism (Rattus norvegicus [4]) | PCMA antagonism [5] | PCMA antagonism [6] | Activity [7] | PCMA antagonism [8] | Activity (Rattus norvegicus [9]) | Activity (Rattus norvegicus [10]) | Activity (Rattus norvegicus [11]) |
| --- | --- | --- | --- | --- | --- | --- | --- | --- | --- | --- | --- |
| Fc1cccc2ncc(N3CCNCC3)nc12 | 6 | 1 | Active | Active | 1 | 0 | – | – | – | – | – |
| COc1cccc2nc(N3CCNCC3)cnc12 | 2 | 1 | – | – | 1 | 0 | 3 | 2 | – | – | – |
| O=[N+]([O-])c1ccc2nc(N3CCNCC3)cnc2c1 | 2 | 4 | – | – | 6 | 5 | 2 | 5 | – | – | – |
| O=C1CN(c2cnc3ccccc3n2)CCN1 | 0 | 0 | – | – | – | – | 3 | – | – | – | – |
| COc1ccc2nc(N3CCNCC3)cnc2c1 | 1 | 1 | Active | – | 5 | 3 | – | – | – | – | – |
| CN(C)CCn1c(=O)c(N2CCNCC2)nc2ccccc21 | 0 | 1 | – | – | 0 | 2 | 1 | 0 | – | – | – |
| Nc1nc2ccccc2nc1N1CCNCC1 | 3 | 2 | – | – | 1 | 1 | 6 | 0 | – | – | – |
| CC(=O)N1CCN(c2cnc3cc(Cl)ccc3n2)CC1 | 2 | 2 | – | – | 1 | 0 | 1 | 0 | – | – | – |
| CN1CCN(c2nc3ccccc3nc2O)CC1 | 0 | 0 | – | – | 0 | 1 | 6 | 0 | – | – | – |
| Fc1cccc2nc(N3CCNCC3)cnc12 | 6 | 6 | – | – | – | – | – | – | – | – | – |
| COc1ccc2ncc(N3CCNCC3)nc2c1 | – | – | – | – | – | – | – | – | 5 | 1 | 6 |
| O=C(O)C1CN(c2cnc3ccccc3n2)CCN1 (configuration not stated) | 1 | 2 | – | – | 0 | 0 | 0 | 0 | – | – | – |
| [O-][n+]1cc(N2CCNCC2)nc2ccccc21 | 6 | 6 | – | – | – | – | – | – | – | – | – |
| CN1CCN(c2nc3ccc(S(N)(=O)=O)cc3nc2Cl)CC1 | 1 | 3 | – | – | 2 | 2 | 4 | 2 | – | – | – |
| Oc1ccc2nc(N3CCNCC3)cnc2c1 | 0 | 0 | – | – | 0 | – | 1 | 2 | – | – | – |
| Oc1nc2ccccc2nc1N1CCNCC1 | 6 | 2 | – | – | – | – | 0 | 1 | – | – | – |
| Fc1ccc2nc(N3CCNCC3)cnc2c1 | – | – | – | – | 2 | 2 | – | 4 | 4 | 4 | 5 |
| c1ccc2nc(N3CCNCC3)cnc2c1 | 12 | 9 | Active | Active | 2 | 2 | – | – | – | – | – |
| Clc1cc2ncc(N3CCNCC3)nc2cc1Cl | 2 | 0 | – | – | 4 | 1 | 1 | 3 | – | – | – |
| Clc1ccc2nc(N3CCNCC3)c(Sc3ccccc3)nc2c1 | 1 | 1 | – | – | 2 | 1 | 0 | 1 | – | – | – |
